The values below come from ChEMBL document CHEMBL4513216, “Probing the Open Global Health Chemical Diversity Library for Multistage-Active Starting Points for Next-Generation Antimalarials” (ACS Infect Dis, 2020).

Each structure is given as a SMILES string.

A short description of this data set: Toxicity liver stage against HepG2, at 10uM. It is filed as cell-based. The arrangement: test concentration 10 uM, cell line HepG2-A16-CD81EGFP. The following applies: human, HepG2-A16-CD81EGFP cells; read-out: INHIBITION
In short, it runs like this: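 Uninfected HepG2-A16-CD81EGFP cells, 3 × 10^3 per well, 1536-well, plated on prespotted compound at 10 μM final, parasite-free screening media added to match infected plates; puromycin 10 μM positive, DMSO 0.5% negative; run in parallel with 48 h PbLuc assay at 37 °C, 5% CO2; viability by CellTiter-Glo luminescence, normalized to controls.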
With `Cc1csc(CCNc2ccc(C#N)cn2)n1`, the cytotoxicity at 10 µM was 0.738%.

For `Cc1nn(C)c(Cl)c1S(=O)(=O)N(C)C`, the cytotoxicity at 10 µM was determined as 3.66%. Consider `Cn1ccnc1CNC[C@H]1Cn2cc(-c3ccccc3)nc2CO1`, for which the cytotoxicity at 10 µM was -6.09%. With `c1cc(-c2noc([C@@H]3CCCN3CC3CC3)n2)cc(N2CCCC2)n1` the figure was 4.12%; with `CS(=O)(=O)N1C[C@@H]2OCC(=O)N(CC3CCC3)[C@@H]2C1`, 8.94%. Regarding `COCCNC(=O)[C@@H](C)[C@@H]1CCc2c(C)cc(OCC(=O)O)c(C)c2C1`, the cytotoxicity at 10 µM stood at 0.523%.

Regarding `c1cncc(O[C@H]2COCCN(CC3CC3)C2)c1`, the cytotoxicity at 10 µM was found to be 3.38%. Consider `CCn1nc(Br)nc1Sc1ccccc1NC(C)=O`, for which the cytotoxicity at 10 µM was -6.17%. For `O=C(Cc1ccccc1Cl)NCC1CCN(Cc2ccsc2)CC1`, the cytotoxicity at 10 µM was -9.12%. As for `CCOc1ccccc1NC(=O)Nc1cc(N2CCCC2)ncn1`, the cytotoxicity at 10 µM was -0.113%.

As to `O=C(NCC1CCOCC1)[C@@H]1C[C@@H]2[C@@H](CCN2Cc2ccoc2)O1`, the cytotoxicity at 10 µM turned out to be 5%. On to `CNC(=O)N1CCC2(CC1)CC[C@@]1(C(=O)NC)CN(S(C)(=O)=O)C[C@@H]21`, for which the cytotoxicity at 10 µM is -3.91%. For `Cc1ccc(N2CC[C@H]3OCC[C@@]3(C(=O)NCC3CC3)C2)nn1`, the cytotoxicity at 10 µM was 3.22%. `Cc1noc(C)c1CN1CCC2(CC1)NC(=O)CC2c1cnn(C)c1` (stereo not given): the cytotoxicity at 10 µM amounted to 5.64%. For `CC(=O)c1nn(-c2cccc(Cl)c2)c(C)c1C(C)=O`, the cytotoxicity at 10 µM was -3.55%.

Take `COc1cccc2c3c(c(=O)n(C)c12)CCC(C)(C)O3`: the cytotoxicity at 10 µM came to 0.55%. The result for `COC(=O)CC(c1ccccc1)c1oc(C)cc(=O)c1O` (stereo not given) reads 26.7%; that for `CC(NC(=O)c1ccc(Cl)cc1)c1nnc(SCC(N)=O)n1C` (stereo not given), 6.27%; that for `CCn1nnc(NCc2ccc(-c3ccc(Br)cc3)o2)n1`, -10.1%. With `CCn1ccc(-c2cc(C(=O)O)n3nc(C)c(Cl)c3n2)n1` the figure was -3.48%. In the case of `CN(C)Cc1cnc(C2CCN(C(=O)c3cccc(Cl)c3)C2)[nH]1` (stereo not given), the cytotoxicity at 10 µM is -3.36%. For the compound `Cc1csc(NC(=O)C2(C)CN(C)CCO2)n1` (stereo not given), the cytotoxicity at 10 µM was -3.67%. Take `CN1C[C@@H](c2cccc(F)c2)[C@H]2[C@H]1CCCCCN2C(=O)C1CC1`: the cytotoxicity at 10 µM is 4.21%. For `CN(C)c1nccc(C2CCCN2S(=O)(=O)c2cn(C)cn2)n1` (stereo not given), the cytotoxicity at 10 µM is -20.2%. Consider `Cc1cc(C)nc(C2CCN(C(=O)c3cnc(N(C)C)nc3)C2)n1` (stereo not given), for which the cytotoxicity at 10 µM is -18.1%. With `COc1ccc(OC)c(C(O)CN2CCC(N3CCC(C)CC3)CC2)c1` (stereo not given), the cytotoxicity at 10 µM was -25.5%. On to `CN(C)CC(=O)N1CCCCC1c1nc(N)ncc1-c1ccccc1` (stereo not given), for which the cytotoxicity at 10 µM is -0.155%.

Consider `Cc1nn(C)c2ncc(NC(=O)N(C)Cc3cnn(C)c3)cc12`, for which the cytotoxicity at 10 µM was -0.768%.

`CNC(=O)[C@@H](C)NC(=O)c1cc(-c2ccc(F)cc2)c(C)s1`: the cytotoxicity at 10 µM is -5.2%. With `CC(C)c1nn(C)c(N(C)C)c1CNC1CCOc2ccccc21` (stereo not given) the figure was 9.36%. As to `CC(Oc1ccc(F)c(F)c1)C(=O)N(CC(N)=O)C1CCCC1` (stereo not given), the cytotoxicity at 10 µM is -0.146%. Turning to `O=C(OCc1cccc(F)c1)c1cccc(C(=O)N2CCCC2)n1`, the cytotoxicity at 10 µM was -1.6%.

Turning to `O=C(CNC1CCc2ncnn2C1)NCCc1cccs1` (stereo not given), the cytotoxicity at 10 µM was -10.9%. Regarding `CCC(CC)C(=O)NCCC(=O)N1CCN(c2ccccn2)CC1`, the cytotoxicity at 10 µM was 4.65%. In the case of `O=S(=O)(c1ccc(C(F)(F)F)cc1)N1CCC(OCc2ccccn2)C1` (stereo not given), the cytotoxicity at 10 µM came out at 1.22%.

Consider `Cc1nnc(NCCC(=O)NCc2ccccc2)c(C#N)c1C`, for which the cytotoxicity at 10 µM was -3.57%. Regarding `COCCOCCNS(=O)(=O)C1CS(=O)(=O)c2ccccc21` (stereo not given), the cytotoxicity at 10 µM is -15.3%. In the case of `Cn1ccnc1CCNS(=O)(=O)Cc1cccc(C#N)c1`, the cytotoxicity at 10 µM amounted to 0.867%. The result for `Cc1cccc(OC2CCN(c3ncc(C#N)cc3Cl)CC2)n1` reads 8.13%; that for `CCc1noc(CS(=O)(=O)C/C=C/c2ccccc2)n1`, -18.4%. Consider `CCN(Cc1nnnn1C1CC1)c1cc(C)ccc1C`, for which the cytotoxicity at 10 µM is 9.21%.

For the compound `CCC(NCc1cccc(Cl)c1)c1ccccc1OCC(=O)NC` (stereo not given), the cytotoxicity at 10 µM is -2.65%. With `CS(=O)(=O)c1cccc(S(=O)(=O)NC(=O)CC2CCCC2)c1`, the cytotoxicity at 10 µM is -7.59%.

With `Cc1ccc(C2CSCCN2C(=O)c2ccnc(N(C)C)c2)o1` (stereo not given), the cytotoxicity at 10 µM stood at 12.8%. On to `Cc1n[nH]c(C2CN(Cc3csc(C4CC4)n3)CCO2)n1` (stereo not given), for which the cytotoxicity at 10 µM was -0.18%. As for `CC(NC(=O)c1ccc(CS(C)(=O)=O)o1)c1ccc(F)c(F)c1` (stereo not given), the cytotoxicity at 10 µM was -5.85%. Regarding `CCC1CN(C(=O)COc2ccc(C)nc2)CCO1` (stereo not given), the cytotoxicity at 10 µM is -3.7%. For the compound `COC(C)(C)c1noc(C2(C#N)CCCCC2)n1`, the cytotoxicity at 10 µM is -2.11%. `CCC(CC)c1nnc(NC(=O)N2CCC(C(N)=O)CC2)s1`: the cytotoxicity at 10 µM came out at 8.26%. `CCOc1ccnc(N2CCN(C(=O)CCc3ccsc3)CC2)n1`: the cytotoxicity at 10 µM stood at 8.15%. As for `CCCN1C(=O)C2(CCCCC2)NC1c1cn(C)c(=O)n(C)c1=O` (stereo not given), the cytotoxicity at 10 µM turned out to be 4.45%. As to `O=C(NCC1CCS(=O)(=O)C1)c1sccc1-c1ccc(F)cc1` (stereo not given), the cytotoxicity at 10 µM was -1.79%. On to `Cc1ccc(C(=O)NC(C)CN2CCCC2=O)c(=O)[nH]1` (stereo not given), for which the cytotoxicity at 10 µM was -0.524%. `Cn1cc2c(n1)C(COCC1CC1)CN(Cc1ccccn1)C2` (stereo not given): the cytotoxicity at 10 µM is -1.8%. In the case of `Cc1cccc(-c2nc(N)nc3c2CN(C(=O)C2CCCC2)C3C)c1` (stereo not given), the cytotoxicity at 10 µM worked out at 13.2%. With `Cn1c(-c2ccccc2Cl)nc2cc(C(=O)NCCS(C)(=O)=O)cnc21` the figure was -3.2%; with `CCc1nnsc1-c1nc(C(C)C)nn1-c1ccc2c(c1)OCO2`, -9.69%. In the case of `O=C1CC2(CCN(Cc3ncc[nH]3)CC2)CN1Cc1ccc(Cl)cc1`, the cytotoxicity at 10 µM was found to be 5.85%. Regarding `Cc1nc(CCN)cc(N(C)Cc2nc3ccc(F)cc3[nH]2)n1`, the cytotoxicity at 10 µM is -0.581%. For the compound `O=C(Nc1ccccc1OCCc1ccccn1)N1CCOCC(O)C1` (stereo not given), the cytotoxicity at 10 µM turned out to be 4.25%. Take `c1cn(Cc2nnc(C3CCN(C4CCCCC4)CC3)n2C2CC2)cn1`: the cytotoxicity at 10 µM was -6.79%. On to `C[C@@H]1CN(C(=O)C2CCS(=O)(=O)CC2)CC[C@@]1(O)C1CCOCC1`, for which the cytotoxicity at 10 µM was -9.34%.

For the compound `CC(C)(C)N1CC(C(=O)NCc2noc(Cc3ccccc3)n2)CC1=O` (stereo not given), the cytotoxicity at 10 µM was determined as 0.824%. As for `CO[C@H]1CN(C(C)C)C[C@@H]1NC(=O)Nc1cccc(SC)c1`, the cytotoxicity at 10 µM was found to be 2.85%. With `CCN(CC)Cc1cc(C(=O)N2CCC3(CC2)NCCNC3=O)c(C)o1`, the cytotoxicity at 10 µM is 4.01%.

Turning to `c1cc2c(cc1C[C@@H]1CC[C@H](CN3CCCOCC3)O1)OCO2`, the cytotoxicity at 10 µM is -12.9%.

`c1ccc2c(c1)CC(CNCc1ccncc1)(N1CCCCC1)C2`: the cytotoxicity at 10 µM was -7.72%. With `CN1CC2(CCN(C(=O)CCCOCc3ccccc3)C2)OC1=O` (stereo not given), the cytotoxicity at 10 µM was determined as 4.49%. As for `CN(CCc1ccccn1)[C@@H]1CCN(c2cc(C(N)=O)ccn2)C[C@H]1O`, the cytotoxicity at 10 µM is -9.17%. On to `CC(=O)N1CCNCC1c1cccc(C(=O)N(C)C)c1` (stereo not given), for which the cytotoxicity at 10 µM worked out at 4.45%. The result for `CN(CCC(F)(F)F)C(=O)c1nc(S(C)(=O)=O)n2ccccc12` reads -7.51%; that for `CN(C)c1ccc(C(=O)N2CCCN(Cc3cnn(C)c3)CC2)nn1`, -5.28%; that for `Cc1cc(C)c(CNC(=O)C2CCN(c3cnccn3)CC2)c(=O)[nH]1`, -10.7%.

Turning to `CC(C)(C)c1nnc(CN2CCCC(Cn3cncn3)C2)o1` (stereo not given), the cytotoxicity at 10 µM was -6.31%. Regarding `Cc1nc(C)n(CC2CCCN(CC(=O)Nc3nncs3)C2)n1` (stereo not given), the cytotoxicity at 10 µM is -3.79%. With `Cc1cc(CN2CCN(C(=O)NC(C)Cn3ccnc3)CC2)no1` (stereo not given) the figure was -8.54%; with `N#CC1(C(=O)N2CCN(Cc3cscn3)CC2)CCCC1`, -8.08%; with `CCc1nc(CN(C(C)=O)C2CCN(Cc3cnc(C)cn3)C2)no1` (stereo not given), -4.51%.

For the compound `CCCC(Nc1c(C#N)c(=O)n(C)c(=O)n1C)c1ccc(F)cc1F` (stereo not given), the cytotoxicity at 10 µM is -13.2%.

On to `CC(C(=O)Nc1ncccn1)N1CCCN(c2nccs2)CC1` (stereo not given), for which the cytotoxicity at 10 µM was -2.55%. As to `CCOC(=O)CSc1nnc([C@@H](N)CC(C)C)o1`, the cytotoxicity at 10 µM is 6.76%. The result for `COc1cccc2[nH]c(C(=O)N3CCNCC3C(N)=O)cc12` (stereo not given) reads 4.57%; that for `Cc1nc(COC[C@H]2CCC[C@@]23CN(C(C)C)CCO3)cs1`, -86.7%.

Regarding `CO[C@H]1CCN(S(=O)(=O)c2cn(C)cn2)[C@H]1Cc1cccnc1`, the cytotoxicity at 10 µM is -9.31%. For `CN(C)C(=O)c1ccc(C2CCCNC2)nc1` (stereo not given), the cytotoxicity at 10 µM is -20.7%. `Cn1cc(CN2CCC(F)(F)C3(CCN(c4ncc(F)cn4)C3)C2)cn1` (stereo not given): the cytotoxicity at 10 µM turned out to be 1.2%.

Regarding `COCCC(=O)NC1CCN(CC2(c3cccc(F)c3)CCCC2)CC1`, the cytotoxicity at 10 µM is -24.7%. Turning to `O=C1COC2(COCCN(Cc3cccnc3)C2)CN1c1ccoc1` (stereo not given), the cytotoxicity at 10 µM was determined as 3.22%.

For `CN(C)c1ccc(CNCc2cnc(N3CCOCC3)nc2)cn1`, the cytotoxicity at 10 µM is 9.44%. For `CC1=N[C@@]2(CC[C@@H]3CN(CC4CC4)C[C@@H]32)C(=O)N1CC1CC1`, the cytotoxicity at 10 µM came out at 3.82%. The result for `O=C(c1n[nH]c2c1CN(C1CCOC1)CC2)N1CCCC1` (stereo not given) reads -1.07%; that for `c1csc(CN2C[C@H](OCC3CC3)[C@H]3COC[C@H]32)n1`, 2.57%. As for `COCC1CC2(CCN(Cc3ccncc3)CC2)CN1C(C)C` (stereo not given), the cytotoxicity at 10 µM turned out to be 1.73%. The result for `CCCn1nccc1NC(=O)CN1CCCC1Cn1cccn1` (stereo not given) reads -5.47%. As to `O=C1CCCC2=Nc3nonc3NC(c3ccccc3F)C12` (stereo not given), the cytotoxicity at 10 µM amounted to 1.08%.
